{
  "source": "ChEMBL document CHEMBL4665779",
  "about": "“Novel 2-Substituted 3-Hydroxy-1,6-dimethylpyridin-4(1H)-ones as Dual-Acting Biofilm Inhibitors of Pseudomonas aeruginosa” (J Med Chem, 2020)",
  "key": {"Pseudomonas aeruginosa [1]": {"tested_on": "Pseudomonas aeruginosa", "test": "Inhibition of biofilm formation in multidrug resistant Pseudomonas aeruginosa 1167 at 20 uM relative to control", "format": "functional"}, "Pseudomonas aeruginosa [2]": {"tested_on": "Pseudomonas aeruginosa", "test": "Inhibition of biofilm formation in multidrug resistant Pseudomonas aeruginosa 1121 at 1.25 uM relative to control", "format": "functional"}, "[3]": {"tested_on": "Pseudomonas aeruginosa PAO1", "test": "Inhibition of quorum sensing system rhl in Pseudomonas aeruginosa PAO1 assessed as reduction in rhamnolipid production by orcinol assay", "details": "dose microM 1.25-20", "method_in_brief": "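An overnight culture was diluted 1:100 into a defined minimal medium (0.6% glycerol, 25 μM FeSO4) with compound at 1.25–20 μM and grown 24 h at 37 °C with shaking. Supernatant was ether-extracted twice, dried, resuspended in water, and reacted with 0.19% orcinol in 50% H2SO4 at 80 °C for 30 min. A421 was read and normalized to OD600.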"}, "Pseudomonas aeruginosa [4]": {"tested_on": "Pseudomonas aeruginosa", "test": "Antibacterial activity against Pseudomonas aeruginosa infected in African green monkey Vero cells assessed as cell survival at 20 uM pretreated for 24 hrs followed by cell addition and measured 4 hrs post-infection by MTT assay (reference value: 41.5%)", "format": "functional", "details": "time 28 hrs"}, "[5]": {"tested_on": "Pseudomonas aeruginosa PAO1", "test": "Induction of iron chelation in Pseudomonas aeruginosa PAO1 assessed as increase in iron deficiency by measuring change in total ferric ion concentration at 5 uM by inductively coupled plasma mass spectrometry (reference value: 1.91 +/- 0.8 uM)", "method_in_brief": "(§1)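 PAO1 (OD600 0.05) was diluted 1:100 into ABTGC medium and grown 24 h at 37 °C with shaking, with compound; DFP at 20 μM was the reference. Pellets were washed twice in HEPES and lysed with lysozyme in 50 mM HEPES plus sonication for 30 min. Lysates were digested with 1 M nitric acid, centrifuged, and analysed by ICP-MS. Mean ± SD, triplicate.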"}, "Pseudomonas aeruginosa [6]": {"tested_on": "Pseudomonas aeruginosa", "test": "Inhibition of biofilm formation in multidrug resistant Pseudomonas aeruginosa 1129 at 5 uM relative to control", "format": "functional"}, "[7]": {"target": "Elastase (Pseudomonas aeruginosa (strain ATCC 15692 / PAO1 / 1C / PRS 101 / LMG12228)) (UniProt P14756)", "sequence (P14756 198-498 limits assumed)": "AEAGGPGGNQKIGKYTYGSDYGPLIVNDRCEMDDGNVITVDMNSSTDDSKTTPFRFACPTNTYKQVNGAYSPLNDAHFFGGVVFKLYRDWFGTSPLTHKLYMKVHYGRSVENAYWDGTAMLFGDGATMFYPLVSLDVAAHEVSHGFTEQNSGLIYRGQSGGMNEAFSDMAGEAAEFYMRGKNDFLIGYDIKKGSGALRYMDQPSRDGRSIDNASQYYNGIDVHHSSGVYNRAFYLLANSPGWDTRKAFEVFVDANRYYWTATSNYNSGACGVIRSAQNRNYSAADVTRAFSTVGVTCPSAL", "test": "Inhibition of lasB fluorescence in Pseudomonas aeruginosa PAO1 transfected with GFP by measuring fluorescence intensity every 15 mins for 12 hrs by microtiter plate reader assay", "details": "dose microM 1.25-20, time 12.0 hrs", "method_in_brief": "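PAO1-gfp, PAO1-lasB-gfp, PAO1-rhlA-gfp or PAO1-pqsA-gfp reporters were grown overnight in LB, then diluted in ABTGC medium to OD600 0.02, with compound at 1.25–20 μM. Controls were 0.1% DMSO and a blank. OD600 and GFP fluorescence (ex 485/em 535 nm) were read every 15 min for at least 12 h at 37 °C; triplicate.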"}, "[8]": {"tested_on": "Pseudomonas aeruginosa PAO1", "test": "Induction of iron chelation in Pseudomonas aeruginosa PAO1 assessed as increase in iron deficiency by measuring change in total ferric ion concentration at 2.5 uM by inductively coupled plasma mass spectrometry (reference value: 1.91 +/- 0.8 uM)", "method_in_brief": "as §1"}, "[9]": {"test": "Growth inhibition of Pseudomonas aeruginosa PAO1 at 512 uM by CLSI-based broth microdilution method", "method_in_brief": "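Broth microdilution following CLSI standards: two-fold serial dilutions were made in Mueller-Hinton broth and inoculated with P. aeruginosa to a final OD600 of 0.05. The top final concentration is printed as […].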"}, "[10]": {"tested_on": "Pseudomonas aeruginosa PAO1", "test": "Induction of iron chelation in Pseudomonas aeruginosa PAO1 assessed as increase in intracellular pyoverdin level at 1.25 to 20 uM in presence of 50 uM FeCl3 by fluorescence microplate reader assay", "format": "cell-based", "details": "dose microM 1.25-20", "method_in_brief": "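PAO1 overnight LB culture was diluted in ABTGC medium to OD600 0.02 ([…]), with compound at 0–20 μM, in medium containing 10 or 50 μM FeCl3. Plates were kept at 37 °C in a plate reader recording OD600, pyoverdine fluorescence (ex 400/em 447 nm) and pyochelin fluorescence (ex 350/em 430 nm). Triplicate.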"}, "Pseudomonas aeruginosa [11]": {"tested_on": "Pseudomonas aeruginosa", "test": "Inhibition of biofilm formation in multidrug resistant Pseudomonas aeruginosa 1167 at 1.25 uM relative to control", "format": "functional"}, "Pseudomonas aeruginosa [12]": {"tested_on": "Pseudomonas aeruginosa", "test": "Inhibition of biofilm formation in multidrug resistant Pseudomonas aeruginosa FB at 20 uM relative to control", "format": "functional"}, "Pseudomonas aeruginosa [13]": {"tested_on": "Pseudomonas aeruginosa", "test": "Inhibition of biofilm formation in multidrug resistant Pseudomonas aeruginosa 1121 at 5 uM relative to control", "format": "functional"}, "Pseudomonas aeruginosa [14]": {"tested_on": "Pseudomonas aeruginosa", "test": "Antibacterial activity against Pseudomonas aeruginosa infected in African green monkey Vero cells assessed as increase in cell survival pretreated for 24 hrs followed by cell addition and measured 4 hrs post-infection by MTT assay", "format": "functional, organism-based", "details": "dose microM 1.25-20, time 28.0 hrs", "method_in_brief": "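P. aeruginosa cultures were grown with 0, 1.25, 2.5, 5, 10 or 20 μM compound for 24 h at 37 °C with shaking. Washed cells (in DMEM) were infected at MOI 100 for 4 h. Bacteria were then killed with 500 μg/mL gentamycin for 2 h, and cells were given 500 μg/mL MTT for 16 h. Formazan was dissolved in DMSO and read at 570 nm.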"}, "Pseudomonas aeruginosa [15]": {"tested_on": "Pseudomonas aeruginosa", "test": "Inhibition of biofilm formation in multidrug resistant Pseudomonas aeruginosa 1129 at 2.5 uM relative to control", "format": "functional"}, "L02": {"tested_on": "L02", "test": "Cytotoxicity against human L02 cells assessed as reduction in cell viability up to 50 uM after 16 hrs by MTT assay", "format": "cell-based", "details": "l02, 16 h", "method_in_brief": "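Vero or LO2 cells were seeded at 5000–15000 cells/well for 16 h, PBS-washed, then exposed to compound in DMEM at 37 °C and 5% CO2 for 16 h. MTT (20 μL of 5 mg/mL) was added for 3 h, and formazan was dissolved in DMSO and read at 570 nm. Triplicate; mean ± SD.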"}, "[16]": {"tested_on": "Pseudomonas aeruginosa PAO1", "test": "Induction of iron chelation in Pseudomonas aeruginosa PAO1 assessed as increase in iron deficiency by measuring change in total ferric ion concentration at 10 uM by inductively coupled plasma mass spectrometry (reference value: 1.91 +/- 0.8 uM)", "method_in_brief": "as §1"}, "Pseudomonas aeruginosa [17]": {"tested_on": "Pseudomonas aeruginosa", "test": "Antibiofilm activity against Pseudomonas aeruginosa PAO1 assessed as inhibition of biofilm formation after 24 hrs by SYTO 9/propidium iodide staining based confocal microscopic analysis", "format": "functional, organism-based", "details": "dose microM 1.25-20, time 24.0 hrs", "method_in_brief": "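Biofilms were grown as in the crystal violet assay but on glass-bottom wells, with compound at 1.25–20 μM for 24 h at 37 °C against an untreated control. Wells were rinsed three times with PBS and stained for 15 min in the dark with 1 μM SYTO 9 and 10 μM propidium iodide. Confocal imaging used a 63× oil objective; triplicate.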"}},
  "note": "Active and inactive are the calls of the source. No cut-off for these calls is given here.",
  "data": [
    {"smiles": "CCCCCCC(=O)NCc1c(O)c(=O)cc(C)n1C", "values": [
      {"measurement": "inhibition at 20 µM", "setting": "Pseudomonas aeruginosa [1]", "result": 51.4, "unit": "%"},
      {"measurement": "inhibition at 1.25 µM", "setting": "Pseudomonas aeruginosa [2]", "result": 11.8, "unit": "%"},
      {"measurement": "inhibition", "setting": "[3]", "result": "Dose-dependent effect"},
      {"measurement": "survival at 20 µM", "setting": "Pseudomonas aeruginosa [4]", "result": 96.4, "unit": "%"},
      {"measurement": "Activity", "setting": "[5]", "result": 1.17, "unit": "µM"},
      {"measurement": "inhibition at 5 µM", "setting": "Pseudomonas aeruginosa [6]", "result": 30.6, "unit": "%"},
      {"measurement": "inhibition", "setting": "[7]", "result": "Dose-dependent effect"},
      {"measurement": "Activity", "setting": "[8]", "result": 1.56, "unit": "µM"},
      {"measurement": "growth inhibition (GI)", "setting": "[9]", "result": "Non-Toxic"},
      {"measurement": "Activity", "setting": "[10]", "result": "inactive"},
      {"measurement": "inhibition at 1.25 µM", "setting": "Pseudomonas aeruginosa [11]", "result": 34.5, "unit": "%"},
      {"measurement": "inhibition at 20 µM", "setting": "Pseudomonas aeruginosa [12]", "result": 14.4, "unit": "%"},
      {"measurement": "inhibition at 5 µM", "setting": "Pseudomonas aeruginosa [13]", "result": 10.6, "unit": "%"},
      {"measurement": "Activity", "setting": "Pseudomonas aeruginosa [14]", "result": "Dose-dependent effect"},
      {"measurement": "inhibition at 2.5 µM", "setting": "Pseudomonas aeruginosa [15]", "result": 21.3, "unit": "%"},
      {"measurement": "Activity", "setting": "L02", "result": "Non-Toxic"},
      {"measurement": "Activity", "setting": "[16]", "result": 0.97, "unit": "µM"},
      {"measurement": "Activity", "setting": "Pseudomonas aeruginosa [17]", "result": "Dose-dependent effect"}
    ]}
  ]
}
